High-throughput results from PubChem.
Insulin prom act: TRM-6 insulin promoter activation; TRM-6 cells, insulin promoter eGFP reporter, imaging; plate-scaled: unstimulated 0, stimulated control 100; activation, % at 2 µM; 130,000 tested, 0.81% active; AID 1296;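 active means activation at 2 µM above a set limit, confirmed on inspection of the cell images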;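 further: share of cells whose green reporter signal exceeds an intensity cutoff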
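Test system: human fetal islet-derived TRM-6 cells with tamoxifen-inducible insulin promoter–eGFP reporter; schedule: overnight tamoxifen, then two-day compound incubation at 37 °C; measured by: high-content imaging of fixed cells with Hoechst nuclear stain; evaluation: percent cells above green-intensity threshold, converted to percent activation versus plate controls; control set: stimulated and unstimulated wells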
* marks the source's active call; other numbers are inactive results. The entries come from a sample that favours hits as a whole.

SMILES | Insulin prom act
COc1ccc(C(=O)C(C)(C)NO)cc1 | 468.8*
O=C1NC(=O)C(C(CC(=O)c2ccccc2)c2ccccc2)C(=O)N1 (centres undefined) | -7.1
CC(C)=CCOc1c2occc2cc2ccc(=O)oc12 | -4.8
O=C1NC(=O)N(c2ccc(Br)cc2)C(=O)/C1=C/c1ccsc1 | 0.0
COc1ccc(O)c(C(C)(C)C)c1 | -6.7
O=C(CNC1CCCCC1)N1CCC2(CC1)OCCO2 | 658.3*
CSCCC(N=Cc1c(O)n(-c2ccc(Br)cc2)c(=O)[nH]c1=O)C(=O)OC(C)(C)C (centres undefined) | 2.9
Cc1c2ccncc2c(C)c2c1[nH]c1ccccc12 | 354.5*
O=C(c1ccc2c(c1)ncn2-c1ccc(F)cc1F)N1CCC2(CC1)OCCO2 | 485.7*
COc1ccccc1-n1c(O)c(C=NCCN2CCNCC2)c(=O)[nH]c1=O | -7.9
Cc1cc(C(=O)N2CCC3(CC2)OCCO3)cs1 | -3.7
CSc1ccc(C(=O)C(C)(C)N2CCOCC2)cc1 | 257.1
CC(C)NC(=O)c1ccc(N2CC3CC(C2)c2cccc(=O)n2C3)c([N+](=O)[O-])c1 (centres undefined) | 0.0
Cc1cccc(-n2c(O)c(C=NCc3cccnc3)c(=O)[nH]c2=O)c1C | 0.0
CCCCn1c(O)c(C(CC)=NCc2ccc(F)cc2)c(=O)[nH]c1=O | -83.3
Cc1ccc(-c2ccc(=O)n(CCC(=O)N3CCC4(CC3)OCCO4)n2)cc1 | 0.0
CCOP(=O)(OCC)C(NC(=O)CN1C(=O)c2ccccc2S1(=O)=O)C(Cl)(Cl)Cl (centres undefined) | -8.3
CCc1c(C(=O)NN2C(=O)C3C4CCC(O4)C3C2=O)csc1C (centres undefined) | 8.3
C(#CCN1CCOCC1)COCC#Cc1ccccc1 | 79.0*
CCOC(=O)CCN=Cc1c(O)n(-c2ccc(Br)cc2)c(=O)[nH]c1=O | 9.1
CCCCn1c(O)c(C(CC)=NCCN2CCCCC2)c(=O)[nH]c1=O | 7.1
C=CCn1c(O)c(C(CC)=NCCc2ccccc2)c(=O)[nH]c1=O | 550.0*
Clc1cccc(C2NCCc3[nH]cnc32)c1 (centres undefined) | -4.9
CCOc1ccc(-n2c(-c3ccoc3)nc3ccccc3c2=O)cc1 | 4.3
O=c1c2ccccc2nc(/C=C/c2ccc([N+](=O)[O-])o2)n1-c1ccc(O)cc1 | 525.0*
SMILES | Insulin prom act
COc1cc(OC)c2c(c1)OCC1CON(C)C21 (centres undefined) | -7.7
O=C(COc1ccc(Cl)cc1)N1CCN(C/C=C/c2ccccc2)CC1 | -6.5
C(=NC12CN3CN(CN(C3)C1)C2)c1cccs1 | -3.3
Cc1ccc2c(c1)C1CN(C)CCC1N2C(=O)/C(C#N)=C/c1ccc2c(c1)OCO2 (centres undefined) | 0.0
COc1ccc(C(=O)C(Cc2ccccc2)N(C)C)cc1 (centres undefined) | 3.7
Cc1cc(C(=O)CS(=O)(=O)c2ccccc2)cc(C)c1OC(=O)N(C)C | 0.0
C=CCn1c(O)c(C(C)=NCCc2ccccc2)c(=O)[nH]c1=O | 0.0
CC(=O)OC1N=C(c2ccccc2)c2ccccc2NC1=O (centres undefined) | -7.1
O=C(Cn1nc(-c2ccc(Cl)cc2)ccc1=O)N1CCC2(CC1)OCCO2 | 0.0
CSc1ncc(/C=C2/C(=O)NC(=O)N(c3ccc(Cl)cc3)C2=O)cn1 | 260.0*
Cc1cc(C)n2nc(C)[n+](C)c2n1 | -6.5
O=c1cc(C(F)(F)F)c2cc3c4c(c2o1)CCCN4CCC3 | 164.4*
Cc1noc(C)c1C(=O)N1CCC2(CC1)OCCO2 | -7.9
O=C(CCCOc1ccc(Cl)cc1Cl)N1CCC2(CC1)OCCO2 | 170.8
COc1ccc(/C=C2/C(=O)NC(=O)N(c3ccc(C)c(C)c3)C2=O)cc1CN1C(=O)c2ccccc2C1=O | 2.0
CC(=O)CC(=O)C1C(=O)N(C)C(=O)N(C)C1=O | -5.6
Cn1nc(-c2ccc(OCC(=O)N3CCN(Cc4ccccc4)CC3)cc2)c2ccccc2c1=O | 104.5
Cc1ccc2c(c1)CC1(CN2C)C(=O)NC(=O)N(c2ccc(C)c(C)c2)C1=O (centres undefined) | 2.9
CC1(C)C2([N+](=O)[O-])CNCC1([N+](=O)[O-])CNC2 | 171.4
CCOC(=O)C(NC(C)=O)C(OC(C)=O)c1cccc(N(CCCl)CCCl)c1 (centres undefined) | 332.4
